Source: PubChem (Broad Institute)
MITF TRPM1 HTS: activators of MITF-driven TRPM1 promoter activity in SK-MEL-5 cells; 300,000 tested, 0.75% active; activation, % at 12.5 µM; SK-MEL-5 TRPM1-promoter luciferase, 24 h; % of positive control, neutral wells = 0; AID 588334;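 active means mean activation of at least 80% with every replicate also reaching 80%; inconclusive means mean reaches 80% but some replicate falls short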
Vif inh: inhibitors of HIV Vif; HEK293T cells, Vif self-association by quenched fluorescence, imaging, 24 h; inhibition, % at 7.49 µM; 340,000 tested, 0.35% active; AID 602346; in the data active means inhibition above about 50%, passing the limit was not always enough; inconclusive means no clear call, values can overlap the other calls; inactive means below about 31%
esBAF inh: SWI/SNF esBAF complex inhibition. mouse ES cells, Bmi1-luciferase knock-in reporter, 24 h; 100% = twice the neutral-well signal. reporter increase, % at 12.5 µM. 350,000 tested, 2% active; in the data active means activation above about 40%; inconclusive means no clear call, values can overlap the other calls;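 further: a rise in the Bmi1 reporter signal indicates esBAF inhibition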
XiGFP reactiv: activators of X-chromosome reactivation in mouse fibroblasts. XiGFP mouse fibroblasts, % GFP-positive cells imaging, 3 d; cells co-treated with 5-aza-dC sensitizer; scaled so ellipticine positive control = 100%. activation, % at 7.58 µM. 360,000 tested, 0.055% active. AID 743238;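 active means mean normalized replicate activation at least 10% and every replicate at or above 10%; inconclusive means only one of the two criteria met; inactive means mean below 10% and not all replicates reach 10%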
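System: 68-5-11 XiGFP fibroblast line | Buffer or medium: DMEM containing 5-aza-dC | Compound: Single point | Times: Compounds 3 days, fix/stain 15 min at room temperature | Benchmarks: Positive control ellipticine, 6 µM final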
Wnt bcat act: activates Wnt/beta-catenin signaling in a reporter cell assay | activator, plate reader | activation, % at 9.35 µM | 300,000 tested, 1.2% active | AID 743398; in the data active means activation above about 30%, passing the limit was not always enough; inconclusive means no clear call, values can overlap the other calls
Each line names hits and unclear results; the compound was inactive in the other large screens. Compounds with a hit are over-represented: about 2.6% of the library has one in this group of screens.

CC(=O)N1[C@@H]2c3ccc(/C=C/c4ccccc4)c(=O)n3C[C@H]1[C@H](CO)[C@H]2C(=O)N(C)C	none (no result: MITF TRPM1 HTS, Vif inh, Wnt bcat act)
O=C(Nc1ccccc1N1CCCC1)c1ccc(Br)o1	none (no result: XiGFP reactiv, Wnt bcat act)
CCCn1nnc(NC(=O)c2ccc3ccccc3c2)n1	MITF TRPM1 HTS 121.6 (no result: esBAF inh)
N=c1c2c(ncn1CCCO)Oc1c(ccc3ccccc13)C2c1ccccc1 (configuration not stated)	Wnt bcat act 42 (no result: esBAF inh)
CCOC(=O)C1CCCN(C(=O)CSCc2ccccc2)C1 (configuration not stated)	esBAF inh 48 (no result: Vif inh, XiGFP reactiv)
COc1ccccc1Cc1c(-c2ccc(C)cc2)nc2ccc(Br)cn12	none (no result: MITF TRPM1 HTS, Vif inh)
CC1CCN(c2ccc3c(c2)S(=O)(=O)c2ccccc2C3=O)CC1	MITF TRPM1 HTS 85.6, esBAF inh 52.7, Wnt bcat act 52.2
COc1ccc(-c2nnc(SCC#N)o2)cc1	none (no result: XiGFP reactiv)
COc1ccc(NC(=O)CSc2nc3ccccc3n2-c2ccccc2)c([N+](=O)[O-])c1	none (no result: esBAF inh)
C/C(=N\O)c1sc(-c2ccccc2)nc1C	Wnt bcat act 64.5 (no result: esBAF inh)
Cc1cccc(S(=O)(=O)N[C@H]2CC[C@@H](CCNS(=O)(=O)c3ccccc3F)O[C@@H]2CO)c1	none (no result: MITF TRPM1 HTS, Vif inh, Wnt bcat act)
CCCc1cc(C(=O)NCCc2ccccc2)no1	esBAF inh 50 (no result: MITF TRPM1 HTS)
C[C@H]1CN(C)C(=O)c2cc(N(C)C)ccc2O[C@@H]1CN(C)C	none (no result: MITF TRPM1 HTS, Vif inh, esBAF inh, Wnt bcat act)
COCC1CCN(C(=O)c2cc(COc3ccc4c(c3)CCCC4)on2)C1 (configuration not stated)	none (no result: esBAF inh)
COc1cccc(NC(=O)c2ccnc(N3CCC(C(=O)NCc4ccccc4OC)CC3)c2)c1	esBAF inh 73
COC(=O)c1cc(-c2ccc(OC)cc2)n[nH]1	MITF TRPM1 HTS 91, esBAF inh inconclusive
O=C(C[C@@H]1CC[C@@H]2[C@H](COC[C@H](O)CN2C(=O)Nc2ccccc2)O1)NCc1ccncn1	none (no result: MITF TRPM1 HTS, Vif inh, Wnt bcat act)
CSc1ccccc1OCc1cc(C(=O)N2CCCC(C)C2)no1 (configuration not stated)	MITF TRPM1 HTS 159, esBAF inh 62, Wnt bcat act 51
CO[C@H]1CN(C)C(=O)c2cc(NS(=O)(=O)c3cn(C)cn3)ccc2OC[C@H](C)N(CC2CC2)C[C@@H]1C	none (no result: MITF TRPM1 HTS, Vif inh, Wnt bcat act)
CC(=O)N1CCc2c(sc(NC(=O)c3ccc([N+](=O)[O-])o3)c2C#N)C1	Wnt bcat act 67 (no result: esBAF inh)
COc1ccccc1N1C(=O)c2cccc3c(N(C)CCO)ccc(c23)C1=O	Vif inh 80.1
Cc1ccc(NC(=O)C[C@H]2CC[C@H]3[C@@H](COc4ccc(NS(C)(=O)=O)cc4C(=O)N3C)O2)cc1	none (no result: MITF TRPM1 HTS, Vif inh, Wnt bcat act)
CC(C)C#Cc1ccc([C@@H]2[C@H](C#N)N(C(=O)c3cccc(F)c3)[C@H]2CO)cc1	none (no result: MITF TRPM1 HTS, Vif inh, Wnt bcat act)
Cn1c(/C=C/c2ccccc2[N+](=O)[O-])nc2ccccc2c1=O	none (no result: MITF TRPM1 HTS)
CC(C)c1ccc(Nc2nc(Cl)nc(NCCO)n2)cc1	none (no result: MITF TRPM1 HTS)
COc1ccc2c3c([nH]c2c1)[C@@H](CO)N(C(=O)Nc1ccc(F)cc1)CC31CCN(CC2CC2)CC1	none (no result: MITF TRPM1 HTS, Vif inh, esBAF inh, Wnt bcat act)
Cc1nc(NC(=O)CN2CCOCC2)sc1-c1ccccc1	esBAF inh 50 (no result: XiGFP reactiv)
Cc1cc(C)nc(NS(=O)(=O)c2ccc(NS(=O)(=O)c3ccccc3)cc2)n1	none (no result: Vif inh, XiGFP reactiv)
O=C(Nc1ccccn1)c1cccc(S(=O)(=O)N2CCOCC2)c1	none (no result: Vif inh, XiGFP reactiv, Wnt bcat act)
CN(C)CC(=O)N1[C@@H](CO)[C@H](c2ccccc2)C12CN(C(=O)C1CCCC1)C2	none (no result: MITF TRPM1 HTS, Vif inh, esBAF inh, Wnt bcat act)
O=C(c1cc(COc2ccc(F)cc2Cl)on1)N1CCSCC1	esBAF inh 78
Cc1cc(=O)oc2cc(OCc3c(F)cccc3Cl)ccc12	Wnt bcat act 42 (no result: MITF TRPM1 HTS, Vif inh, esBAF inh)
C#CCNC(=O)/C=C/c1ccc(C)cc1	MITF TRPM1 HTS 91
C[C@H]1CCCCO[C@@H](CN(C)C)[C@@H](C)CN([C@@H](C)CO)C(=O)c2cc(NS(=O)(=O)c3cn(C)cn3)ccc2O1	none (no result: MITF TRPM1 HTS, Vif inh, esBAF inh, Wnt bcat act)
Cn1c(Cc2cccs2)nnc1SCc1nc2ccccc2[nH]1	none (no result: XiGFP reactiv, Wnt bcat act)
Cc1ccnc(SCC(=O)N2CCc3ccccc32)n1	MITF TRPM1 HTS 86, esBAF inh 56
CC(C)c1ccc(CNc2ccc([N+](=O)[O-])cn2)cc1	MITF TRPM1 HTS 89 (no result: esBAF inh)
CO[C@H]1CN(C)C(=O)c2cc(NC(=O)NC(C)C)ccc2OC[C@@H](C)N(Cc2ccc(-c3ccccn3)cc2)C[C@@H]1C	esBAF inh 72 (no result: MITF TRPM1 HTS, Vif inh, Wnt bcat act)
CC(=O)Nc1ccc2c(c1)CC(=O)N(C)C[C@@H](C)[C@@H](CN(C)C)O2	none (no result: MITF TRPM1 HTS, Vif inh, esBAF inh, Wnt bcat act)
CC(C)(C)c1ccc(C(=O)NC(=S)Nn2cnnc2)cc1	esBAF inh 43.8
Nc1ccccc1C(=O)NN=Cc1cccc([N+](=O)[O-])c1	esBAF inh inconclusive, Wnt bcat act 39 (no result: MITF TRPM1 HTS, Vif inh)
CNS(=O)(=O)c1ccc(NC(=O)c2ccc(Cl)cc2Cl)cc1	none (no result: esBAF inh)
CS(=O)(=O)N1[C@@H]2c3ccc(-c4ccc(F)cc4)c(=O)n3C[C@H]1[C@H](CO)[C@H]2C(=O)N1CCOCC1	none (no result: MITF TRPM1 HTS, Vif inh, Wnt bcat act)
CC(=O)n1c2ccccc2c2nc3ccccc3nc21	esBAF inh 72 (no result: XiGFP reactiv, Wnt bcat act)
FC(F)(F)Oc1ccccc1-c1nnc(-c2cccc(C(F)(F)F)c2)o1	none
O=C(C[C@@H]1C=C[C@H](NC(=O)Nc2ccc(F)cc2)[C@H](CO)O1)NCc1cccc(F)c1	none (no result: MITF TRPM1 HTS, Vif inh, Wnt bcat act)
C[C@@H]1CCCCO[C@@H](CN(C)C(=O)Nc2ccc3c(c2)OCO3)[C@H](C)CN([C@@H](C)CO)C(=O)c2cc(NC(=O)CCC(F)(F)F)ccc2O1	none (no result: MITF TRPM1 HTS, Vif inh, Wnt bcat act)
c1ccc2c(c1)NC1(CCCCCC1)n1c-2nc2ccccc21	esBAF inh 46 (no result: MITF TRPM1 HTS, XiGFP reactiv, Wnt bcat act)
COc1ccc(NC(=O)CSc2ccccc2)c([N+](=O)[O-])c1	MITF TRPM1 HTS inconclusive, esBAF inh 57.4
COc1cccc(C(=O)Nc2ccc3c(c2)OC[C@@H](C)N(CCc2ccccc2)C[C@H](C)[C@H](OC)CN(C)C3=O)c1	none (no result: MITF TRPM1 HTS, Vif inh, Wnt bcat act)
O=C(Nc1cccc2[nH]ncc12)c1ccc(F)cc1	MITF TRPM1 HTS 96 (no result: XiGFP reactiv)
Cc1cccc(/C(N)=N/OC(=O)c2cccs2)c1	Wnt bcat act 58 (no result: Vif inh, XiGFP reactiv)
Cc1ccc(CNC(=O)c2cc(-c3ccccc3)nn2Cc2cc(C)no2)cc1	MITF TRPM1 HTS 125, esBAF inh inconclusive
COc1ccc2nc3sc(C(=O)NCCN4CCc5ccccc5C4)cc3cc2c1	esBAF inh 89
CN(C)S(=O)(=O)c1cccc(C(=O)N2CCN(Cc3ccccc3)CC2)c1	none (no result: XiGFP reactiv)
Oc1oc(-c2ccc(Br)cc2)nc1/C=N/c1ccccn1	Wnt bcat act 37 (no result: esBAF inh)
Cc1ccc(C2=NN3C(C2)c2ccccc2OC32C(=O)Nc3ccccc32)cc1 (configuration not stated)	none (no result: esBAF inh, XiGFP reactiv, Wnt bcat act)
CC(C)CNS(=O)(=O)c1ccc(CCC(=O)Nc2ccc3c(c2)OCCO3)cc1	none (no result: XiGFP reactiv, Wnt bcat act)
